Measurements reported in ChEMBL document CHEMBL1134320, “Structure of protein tyrosine phosphatase 1B in complex with inhibitors bearing two phosphotyrosine mimetics” (J Med Chem, 2001).

Key:
[1] = molecular target: T1, Tyrosine-protein phosphatase non-receptor type 1 (Homo sapiens, UniProt P18031); test: Binding affinity towards the binding site in PTP1B enzyme
T1 sequence (P18031 whole entry): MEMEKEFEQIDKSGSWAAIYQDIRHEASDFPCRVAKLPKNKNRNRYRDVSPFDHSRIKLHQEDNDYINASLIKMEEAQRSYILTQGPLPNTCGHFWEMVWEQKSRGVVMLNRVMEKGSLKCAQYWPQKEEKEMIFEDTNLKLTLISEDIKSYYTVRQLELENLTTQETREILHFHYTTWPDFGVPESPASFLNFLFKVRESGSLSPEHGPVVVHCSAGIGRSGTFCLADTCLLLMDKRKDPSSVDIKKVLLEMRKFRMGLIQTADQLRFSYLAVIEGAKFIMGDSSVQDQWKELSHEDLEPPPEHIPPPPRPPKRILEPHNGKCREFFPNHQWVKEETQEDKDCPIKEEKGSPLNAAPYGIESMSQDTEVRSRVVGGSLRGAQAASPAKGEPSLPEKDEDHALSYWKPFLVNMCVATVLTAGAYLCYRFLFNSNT

[2] = molecular target: T1, Tyrosine-protein phosphatase non-receptor type 1; test: Binding affinity towards the site of PTP1B enzyme
[3] = molecular target: Tyrosine-protein phosphatase non-receptor type 6 (Homo sapiens, UniProt P29350); test: Inhibitory activity against Protein tyrosine phosphatase SHP-1.
Tyrosine-protein phosphatase non-receptor type 6, sequence (P29350 whole entry, the tested form may be a part): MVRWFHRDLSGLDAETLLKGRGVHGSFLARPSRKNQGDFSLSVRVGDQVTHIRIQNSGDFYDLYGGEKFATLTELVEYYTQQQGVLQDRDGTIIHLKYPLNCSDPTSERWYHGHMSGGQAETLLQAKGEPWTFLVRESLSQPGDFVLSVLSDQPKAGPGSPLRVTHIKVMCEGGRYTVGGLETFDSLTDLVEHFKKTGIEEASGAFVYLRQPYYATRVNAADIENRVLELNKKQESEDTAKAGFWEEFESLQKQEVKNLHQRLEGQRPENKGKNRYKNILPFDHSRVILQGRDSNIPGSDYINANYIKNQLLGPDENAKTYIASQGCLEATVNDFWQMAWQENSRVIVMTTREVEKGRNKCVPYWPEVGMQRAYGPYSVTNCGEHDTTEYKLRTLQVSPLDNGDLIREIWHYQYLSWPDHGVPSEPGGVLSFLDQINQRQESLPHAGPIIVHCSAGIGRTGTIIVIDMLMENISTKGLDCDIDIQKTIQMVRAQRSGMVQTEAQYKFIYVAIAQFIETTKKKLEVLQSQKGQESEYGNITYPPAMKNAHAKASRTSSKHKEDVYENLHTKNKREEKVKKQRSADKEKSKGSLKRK
Procedure, shortened: (§1)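 Phosphatase activity was read with 3,6-fluorescein diphosphate (FDP) as substrate, at roughly the KM concentration for each enzyme. IC50 came from 10 inhibitor concentrations fitted to a four-parameter equation, with errors under 10%. Constructs: flag-PTP1B (1–320); flag-CD45 intracellular domain; GST-PTPβ, GST-SHP1 and GST-SHP2; human recombinant TCPTP from E. coli; flag-CDC25a from baculovirus-infected Sf9 cells.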

[4] = molecular target: T2, Tyrosine-protein phosphatase non-receptor type 2 (Homo sapiens, UniProt P17706); test: Inhibitory activity against Protein tyrosine phosphatase TCPTP.; procedure, shortened: as §1
T2 sequence (P17706 whole entry): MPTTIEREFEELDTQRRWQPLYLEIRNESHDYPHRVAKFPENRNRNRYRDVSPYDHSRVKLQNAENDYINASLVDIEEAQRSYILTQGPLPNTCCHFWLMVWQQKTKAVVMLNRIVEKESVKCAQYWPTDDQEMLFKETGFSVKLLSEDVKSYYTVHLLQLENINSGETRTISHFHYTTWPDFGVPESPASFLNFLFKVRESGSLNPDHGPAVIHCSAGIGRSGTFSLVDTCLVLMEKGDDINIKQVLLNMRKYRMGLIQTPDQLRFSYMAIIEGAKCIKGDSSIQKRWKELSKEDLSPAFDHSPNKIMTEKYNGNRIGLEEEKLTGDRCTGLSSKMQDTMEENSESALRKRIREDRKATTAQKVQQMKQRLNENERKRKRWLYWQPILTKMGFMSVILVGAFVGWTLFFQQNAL

[5] = molecular target: T3, Tyrosine-protein phosphatase non-receptor type 11 (Homo sapiens, UniProt Q06124); test: Inhibitory activity against Protein tyrosine phosphatase SHP-2.; procedure, shortened: as §1
T3 sequence (Q06124 whole entry): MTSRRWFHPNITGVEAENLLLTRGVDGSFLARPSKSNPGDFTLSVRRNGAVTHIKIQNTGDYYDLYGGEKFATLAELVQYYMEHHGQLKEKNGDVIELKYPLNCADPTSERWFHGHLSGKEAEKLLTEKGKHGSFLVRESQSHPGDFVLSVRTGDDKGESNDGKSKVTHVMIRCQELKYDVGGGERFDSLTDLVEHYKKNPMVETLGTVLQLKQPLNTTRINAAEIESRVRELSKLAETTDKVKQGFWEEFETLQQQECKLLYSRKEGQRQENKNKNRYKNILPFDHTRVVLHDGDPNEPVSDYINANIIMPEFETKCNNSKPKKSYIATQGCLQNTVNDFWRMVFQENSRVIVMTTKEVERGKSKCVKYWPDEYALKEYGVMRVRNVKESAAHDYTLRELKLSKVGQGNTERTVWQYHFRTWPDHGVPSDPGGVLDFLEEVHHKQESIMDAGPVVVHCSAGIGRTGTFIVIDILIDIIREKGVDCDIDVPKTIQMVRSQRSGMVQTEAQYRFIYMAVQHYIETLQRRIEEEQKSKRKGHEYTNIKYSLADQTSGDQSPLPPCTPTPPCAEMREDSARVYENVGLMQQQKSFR

[6] = molecular target: Receptor-type tyrosine-protein phosphatase beta (Homo sapiens, UniProt P23467); test: Inhibitory activity against Protein tyrosine phosphatase PTPbeta.; procedure, shortened: as §1
Receptor-type tyrosine-protein phosphatase beta, sequence (P23467 whole entry): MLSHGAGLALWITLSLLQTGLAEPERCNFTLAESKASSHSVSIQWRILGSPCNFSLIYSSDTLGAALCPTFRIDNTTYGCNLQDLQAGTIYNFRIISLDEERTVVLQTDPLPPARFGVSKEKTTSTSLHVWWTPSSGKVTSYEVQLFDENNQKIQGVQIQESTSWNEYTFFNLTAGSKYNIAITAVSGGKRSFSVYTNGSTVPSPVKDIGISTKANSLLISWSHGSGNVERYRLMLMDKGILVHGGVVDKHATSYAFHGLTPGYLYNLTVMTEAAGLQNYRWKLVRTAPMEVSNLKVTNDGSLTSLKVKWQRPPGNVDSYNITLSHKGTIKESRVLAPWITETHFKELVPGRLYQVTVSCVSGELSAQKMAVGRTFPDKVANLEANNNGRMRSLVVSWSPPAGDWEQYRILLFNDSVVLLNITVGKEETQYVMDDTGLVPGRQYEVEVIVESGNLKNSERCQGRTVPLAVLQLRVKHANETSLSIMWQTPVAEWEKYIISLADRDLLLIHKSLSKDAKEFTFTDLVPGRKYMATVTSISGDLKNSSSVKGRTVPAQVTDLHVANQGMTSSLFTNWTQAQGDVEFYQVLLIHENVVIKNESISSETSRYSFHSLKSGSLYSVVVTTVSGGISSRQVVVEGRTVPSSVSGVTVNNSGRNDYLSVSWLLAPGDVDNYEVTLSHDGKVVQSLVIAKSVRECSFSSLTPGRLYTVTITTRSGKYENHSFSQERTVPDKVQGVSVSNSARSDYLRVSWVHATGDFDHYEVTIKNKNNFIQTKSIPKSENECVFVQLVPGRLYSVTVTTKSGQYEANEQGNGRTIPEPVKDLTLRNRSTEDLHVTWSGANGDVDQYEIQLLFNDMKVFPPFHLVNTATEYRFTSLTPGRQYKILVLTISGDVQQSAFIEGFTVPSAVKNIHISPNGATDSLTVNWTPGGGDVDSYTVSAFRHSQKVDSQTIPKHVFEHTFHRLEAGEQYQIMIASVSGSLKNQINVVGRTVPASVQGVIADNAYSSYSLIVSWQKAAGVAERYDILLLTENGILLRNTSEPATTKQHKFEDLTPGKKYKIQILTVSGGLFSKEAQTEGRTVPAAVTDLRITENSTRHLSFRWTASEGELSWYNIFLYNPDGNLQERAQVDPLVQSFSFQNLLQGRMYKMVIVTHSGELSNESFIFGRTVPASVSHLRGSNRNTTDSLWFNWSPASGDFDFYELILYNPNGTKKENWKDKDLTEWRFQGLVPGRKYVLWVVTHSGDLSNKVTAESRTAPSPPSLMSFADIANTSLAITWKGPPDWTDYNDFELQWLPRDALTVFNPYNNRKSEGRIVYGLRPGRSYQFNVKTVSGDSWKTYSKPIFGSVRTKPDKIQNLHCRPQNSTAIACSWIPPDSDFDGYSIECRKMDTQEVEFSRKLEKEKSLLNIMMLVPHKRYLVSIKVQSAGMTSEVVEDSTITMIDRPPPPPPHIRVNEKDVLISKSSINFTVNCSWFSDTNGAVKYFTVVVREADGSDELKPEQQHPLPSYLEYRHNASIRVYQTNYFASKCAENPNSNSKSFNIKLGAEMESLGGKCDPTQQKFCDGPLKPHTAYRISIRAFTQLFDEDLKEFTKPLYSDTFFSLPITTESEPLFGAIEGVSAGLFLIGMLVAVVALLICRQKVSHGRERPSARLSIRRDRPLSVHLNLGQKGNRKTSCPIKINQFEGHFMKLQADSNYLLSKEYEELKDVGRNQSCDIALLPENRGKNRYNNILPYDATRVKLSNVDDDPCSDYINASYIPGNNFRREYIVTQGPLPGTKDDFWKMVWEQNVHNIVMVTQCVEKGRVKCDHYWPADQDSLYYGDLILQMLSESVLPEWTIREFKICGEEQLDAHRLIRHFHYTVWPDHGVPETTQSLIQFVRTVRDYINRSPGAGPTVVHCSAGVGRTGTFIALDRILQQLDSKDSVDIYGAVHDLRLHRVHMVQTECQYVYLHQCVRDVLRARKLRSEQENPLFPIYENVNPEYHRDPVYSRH

[7] = molecular target: T4, Receptor-type tyrosine-protein phosphatase C (Homo sapiens, UniProt P08575); test: Inhibitory activity against Protein tyrosine phosphatase CD45.; procedure, shortened: as §1
T4 sequence (P08575 whole entry): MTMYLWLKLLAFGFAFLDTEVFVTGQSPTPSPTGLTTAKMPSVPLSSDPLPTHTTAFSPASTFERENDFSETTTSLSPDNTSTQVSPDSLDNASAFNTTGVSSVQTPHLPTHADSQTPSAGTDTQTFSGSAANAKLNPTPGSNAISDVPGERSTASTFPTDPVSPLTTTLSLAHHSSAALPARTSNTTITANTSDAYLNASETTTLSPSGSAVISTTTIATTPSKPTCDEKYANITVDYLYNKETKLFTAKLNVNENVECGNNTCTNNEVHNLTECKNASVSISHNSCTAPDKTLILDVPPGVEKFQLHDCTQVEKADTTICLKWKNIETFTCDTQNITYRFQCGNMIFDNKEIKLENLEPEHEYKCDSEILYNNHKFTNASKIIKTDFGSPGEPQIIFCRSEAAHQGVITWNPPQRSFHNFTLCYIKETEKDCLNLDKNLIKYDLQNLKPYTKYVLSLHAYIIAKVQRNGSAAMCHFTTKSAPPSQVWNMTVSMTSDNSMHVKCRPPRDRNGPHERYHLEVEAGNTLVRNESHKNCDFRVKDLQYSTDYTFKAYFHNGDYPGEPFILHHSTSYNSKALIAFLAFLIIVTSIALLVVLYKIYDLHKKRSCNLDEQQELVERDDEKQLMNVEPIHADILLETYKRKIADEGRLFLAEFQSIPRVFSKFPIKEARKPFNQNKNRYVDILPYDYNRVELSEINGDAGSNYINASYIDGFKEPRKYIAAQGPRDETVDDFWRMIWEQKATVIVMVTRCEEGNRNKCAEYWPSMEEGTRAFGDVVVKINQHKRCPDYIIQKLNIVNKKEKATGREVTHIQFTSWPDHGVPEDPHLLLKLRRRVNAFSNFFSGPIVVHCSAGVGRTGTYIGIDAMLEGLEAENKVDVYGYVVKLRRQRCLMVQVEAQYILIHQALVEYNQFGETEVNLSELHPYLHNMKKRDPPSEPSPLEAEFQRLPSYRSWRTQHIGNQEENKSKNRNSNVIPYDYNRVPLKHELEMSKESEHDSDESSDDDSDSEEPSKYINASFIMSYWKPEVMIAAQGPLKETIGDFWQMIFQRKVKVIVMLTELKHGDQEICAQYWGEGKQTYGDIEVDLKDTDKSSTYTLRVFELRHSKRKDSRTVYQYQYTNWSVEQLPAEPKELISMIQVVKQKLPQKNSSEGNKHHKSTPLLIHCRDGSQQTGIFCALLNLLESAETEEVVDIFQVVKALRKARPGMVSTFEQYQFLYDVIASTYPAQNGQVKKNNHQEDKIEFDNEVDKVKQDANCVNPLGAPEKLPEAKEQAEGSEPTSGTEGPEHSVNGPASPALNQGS

[8] = molecular target: T1, Tyrosine-protein phosphatase non-receptor type 1; test: Inhibitory activity against Protein tyrosine phosphatase 1B (PTP1B).
Procedure, shortened: as §1, with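 “enzyme.” for “enzyme. IC50 came from 10 inhibitor concentrations fitted to a four-parameter equation, with errors under 10%.”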

[9] = molecular target: T5, M-phase inducer phosphatase 1 (Homo sapiens, UniProt P30304); test: Inhibitory activity against Protein tyrosine phosphatase cell division cycle 25A; procedure, shortened: as §1
T5 sequence (P30304 whole entry): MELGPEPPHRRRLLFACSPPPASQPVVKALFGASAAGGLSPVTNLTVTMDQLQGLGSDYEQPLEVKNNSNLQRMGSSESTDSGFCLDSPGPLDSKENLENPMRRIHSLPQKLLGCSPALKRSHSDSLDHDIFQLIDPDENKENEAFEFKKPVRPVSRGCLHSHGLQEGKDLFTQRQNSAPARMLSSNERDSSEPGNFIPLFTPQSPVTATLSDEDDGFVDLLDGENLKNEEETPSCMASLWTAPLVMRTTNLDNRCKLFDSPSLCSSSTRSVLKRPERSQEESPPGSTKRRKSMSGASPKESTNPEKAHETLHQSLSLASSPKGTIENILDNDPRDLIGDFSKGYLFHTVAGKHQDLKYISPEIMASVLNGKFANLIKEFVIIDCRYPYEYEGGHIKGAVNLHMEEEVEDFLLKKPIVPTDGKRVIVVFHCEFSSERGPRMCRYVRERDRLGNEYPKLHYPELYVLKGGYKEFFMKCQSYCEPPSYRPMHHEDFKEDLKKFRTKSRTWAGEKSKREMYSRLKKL

[10] = molecular target: T6, Tyrosine-protein phosphatase non-receptor type 4 (Homo sapiens, UniProt P29074); test: Inhibitory activity against Protein tyrosine phosphatase PTPmeg-1.
T6 sequence (P29074 whole entry): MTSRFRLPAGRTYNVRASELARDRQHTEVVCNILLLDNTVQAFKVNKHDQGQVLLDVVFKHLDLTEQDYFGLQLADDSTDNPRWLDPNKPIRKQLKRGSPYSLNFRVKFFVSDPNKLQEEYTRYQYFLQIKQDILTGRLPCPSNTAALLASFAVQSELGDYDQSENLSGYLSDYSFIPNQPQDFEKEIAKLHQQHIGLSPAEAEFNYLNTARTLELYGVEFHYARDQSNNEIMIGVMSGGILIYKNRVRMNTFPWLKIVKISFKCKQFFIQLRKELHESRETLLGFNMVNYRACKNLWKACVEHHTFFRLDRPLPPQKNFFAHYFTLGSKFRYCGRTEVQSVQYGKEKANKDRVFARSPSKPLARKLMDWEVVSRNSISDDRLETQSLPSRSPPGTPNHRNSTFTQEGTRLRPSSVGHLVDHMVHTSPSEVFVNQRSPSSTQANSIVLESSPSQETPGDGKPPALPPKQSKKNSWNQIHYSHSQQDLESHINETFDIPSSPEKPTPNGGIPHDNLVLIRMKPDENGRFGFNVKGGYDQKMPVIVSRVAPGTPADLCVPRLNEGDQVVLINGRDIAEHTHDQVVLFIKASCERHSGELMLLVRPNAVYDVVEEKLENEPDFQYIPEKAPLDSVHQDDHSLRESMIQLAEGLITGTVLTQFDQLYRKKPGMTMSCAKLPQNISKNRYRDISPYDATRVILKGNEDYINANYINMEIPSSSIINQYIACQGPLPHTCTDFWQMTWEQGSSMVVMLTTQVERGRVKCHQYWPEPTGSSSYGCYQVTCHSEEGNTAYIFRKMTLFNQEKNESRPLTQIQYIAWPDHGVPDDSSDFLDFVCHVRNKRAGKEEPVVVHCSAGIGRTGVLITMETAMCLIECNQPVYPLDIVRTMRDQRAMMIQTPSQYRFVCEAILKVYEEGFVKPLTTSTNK

Ki [1] | Ki [2] | IC50 [3] | IC50 [4] | IC50 [5] | IC50 [6] | IC50 [7] | IC50 [8] | IC50 [9] | IC50 [10] | Structure (SMILES)
0.93 µM |  |  |  |  |  |  |  |  |  | O=C(CCc1ccc(C(F)(F)P(=O)(O)O)cc1)Nc1cc(NC(=O)CCc2ccc(C(F)(F)P(=O)(O)O)cc2)cc(C(=O)NCc2ccc(C(=O)O)cc2)c1
 | 1.5 µM | 31 µM | 6.4 µM | 91 µM | 342 µM | 198 µM | 4.4 µM |  |  | O=P(O)(O)C(F)(F)c1ccc(CCCCc2ccc(C(F)(F)P(=O)(O)O)cc2)cc1
 |  | 16 µM | 7.9 µM | 32 µM | 77 µM | 108 µM | 5.3 µM | 163 µM |  | O=P(O)(O)C(F)(F)c1ccc(COc2cccc(OCc3ccc(C(F)(F)P(=O)(O)O)cc3)c2)cc1
 |  | 6.3 µM | 4.6 µM | 16 µM | 15 µM | 14 µM | 4.2 µM | 30 µM | 146 µM | O=P(O)(O)C(F)(F)c1ccc(COc2ccc(OCc3ccc(C(F)(F)P(=O)(O)O)cc3)cc2)cc1
 |  | 15 µM | 3.2 µM | 60 µM | 77 µM | 42 µM | 1.7 µM | 163 µM |  | O=P(O)(O)C(F)(F)c1ccc(COc2ccccc2OCc2ccc(C(F)(F)P(=O)(O)O)cc2)cc1
 |  | 61 µM | 6.1 µM | 152 µM | 300 µM | 236 µM | 3.9 µM |  |  | O=P(O)(O)C(F)(F)c1ccc(COCCOCc2ccc(C(F)(F)P(=O)(O)O)cc2)cc1
